Bioassay records as filed in PubChem BioAssay.
5HT1a antag = antagonists of human 5-HT1a serotonin receptor | P08908 | CHO 5-HT1a Ga15 NFAT-bla reporter, antagonist mode | inhibition, % at 10 µM | 62,000 tested, 0.68% active | AID 612;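 active = inhibition above the mean of all tested compounds plus 3 SD, cut at about 43% in these data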;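 note: receptor stimulated by 5-CT agonist at 100 nM near EC80; beta-lactamase reporter measured by ratiometric fluorescence of a cleavable substrate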
5HT1a ag = agonists of human 5-HT1a serotonin receptor; AID 567; 65,000 tested, 0.56% active; activation, % at 10 µM; P08908; CHO 5-HT1a Ga15 NFAT-bla reporter, FRET ratio; 0% basal, 100% maximal reference agonist;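 active = activation above the screen-wide mean activation plus 3 SD, cut at about 19% in these data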;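 note: 0% = DMSO wells and 100% = 5-CT at EC100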
S1P3 agonist = activates the human S1P3 receptor. Q99500. S1P3 NFAT-BLA reporter cells, agonism, FRET ratio; relative to 1 µM S1P, basal subtracted. activation, % at 4.5 µM. 60,000 tested, 0.1% active;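 active = activation above the screen-wide mean plus 3 SD, cut at about 4.5% in these data, passing the limit was not always enough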
Target sequence (Q99500 whole entry, looked up): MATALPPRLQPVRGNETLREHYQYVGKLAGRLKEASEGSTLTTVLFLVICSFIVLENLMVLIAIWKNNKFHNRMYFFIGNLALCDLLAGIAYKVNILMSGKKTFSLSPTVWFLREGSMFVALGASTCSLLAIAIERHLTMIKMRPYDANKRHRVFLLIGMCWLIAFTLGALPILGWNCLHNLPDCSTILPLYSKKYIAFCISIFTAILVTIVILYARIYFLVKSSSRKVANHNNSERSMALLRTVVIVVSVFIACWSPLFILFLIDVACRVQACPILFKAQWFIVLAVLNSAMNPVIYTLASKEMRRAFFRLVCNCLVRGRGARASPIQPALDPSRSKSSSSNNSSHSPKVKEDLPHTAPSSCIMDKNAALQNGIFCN
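Material: Human S1P3 NFAT-BLA reporter CHO cells | Incubation: Overnight plating, 4 h compound 37 °C, 2 h substrate RT | Signal: FRET β-lactamase substrate fluorescence, excitation 405 nm, 460/535 nm emission ratio, background-subtracted | Compound: 4.5 µM final, single dose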
5HT1E ag = 5-HT1E (human) receptor agonism | P28566 | CHO 5-HT1E Ga15 NFAT-bla reporter, FRET; 0% DMSO wells, 100% control agonist wells | activation, % at 6 µM | 65,000 tested, 0.69% active;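 active = activation above a set limit, the screen-wide mean activation plus 3 SD, cut at about 8.5% in these data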;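 note: 100% = positive control agonist at 1 µM giving full maximal response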
HTR1E antagonist = antagonists of human 5-HT1E serotonin receptor | CHO 5-HT1E Ga15 NFAT-bla reporter, FRET, antagonist | P28566 | 65,000 tested, 0.99% active | inhibition, % at 6 µM | AID 571;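 active = inhibition above a set limit, the mean inhibition across every tested compound plus 3 SD, cut at about 29% in these data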;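 note: signal is the 460 over 535 nm emission ratio of beta-lactamase substrate; 0% = agonist plus DMSO wells and 100% = wells without agonist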
S1P1 ag-PAM = activates or potentiates agonism at human S1P1 receptor | activation, % at 9.5 µM | 56,000 tested, 0.57% active | S1P1 CRE-bla cells, forskolin, beta-lactamase FRET, potentiator mode; S1P1 agonist co-added at EC20, 2 nM; 100% = saturating reference agonist, 0% = basal | P21453;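 active = activation above a cutoff set at the mean activation of all tested compounds plus 3 SD, cut at about 54% in these data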;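 note: forskolin at 4 µM as EC80 and the EC20 agonist is SEW2871; 100% = SEW2871 at its EC100 plus forskolin at EC80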
Active calls of the source: *; nt = no result given. In the library only some 3% were active in any assay of this set; here they are far more common.

SMILES | 5HT1a antag | 5HT1a ag | S1P3 agonist | 5HT1E ag | HTR1E antagonist | S1P1 ag-PAM
COc1cc2c(cc1OC)/C(=C/C(=O)N1CCOCC1)NC(C)(C)C2 | 0 | -1 | 0 | 0 | 30* | -22
C#CCN1C(=O)C(O)(CC(=O)c2ccc3c(c2)OCCO3)c2ccccc21 (centres undefined) | 8 | -6 | -1 | 0 | -2 | -17
Cc1ccc(C)c(NC(=O)CSc2nc3c(c(=O)n2C)SC(C)C3)c1 (centres undefined) | -4 | 2 | 0 | 1 | 4 | -9
COc1cc(OC)c(OC)cc1CN1CCN(c2ccccc2OC)CC1 | 46* | -1 | -1 | 23* | 19 | nt
Cc1cccc(N2CCN(CCNC(=O)c3cc4c(s3)CS(=O)(=O)C4)CC2)c1C | 42 | 37* | nt | 13* | -5 | nt
CC(=N\O)/C(CN(C)C)=N/O | nt | 0 | -2 | 1 | 3 | -18
Cc1ccc(-c2nn(C)c(=O)c3ccccc23)cc1S(=O)(=O)NCCO | 6 | -2 | -1 | 0 | 29* | nt
CCN(CC)CCOC(=O)c1cccc(Cl)c1 | 17 | -4 | -2 | 2 | 6 | -5
O=C(Nc1ccccc1)N1CCN(c2nc3ccccc3s2)CC1 | -19 | 2 | -1 | 12* | -14 | 0
COc1ccc(Nc2nnc(Cc3ccccc3)c(=O)[nH]2)c(OC)c1 | 6 | -2 | nt | -2 | 13 | nt
CCN1CCN(c2nc(-c3cccnc3)nc3ccccc23)CC1 | -3 | 4 | 0 | 13* | 7 | 0
COc1ccc(NC(=O)CCN2CCCCC2)cc1 | -1 | 0 | 0 | 0 | 5 | 5
Cn1c(-c2c(N)n(C3CCCC3)c3nc4ccccc4nc23)nc2ccccc21 | 77* | 5 | -2 | 0 | 77* | 71*
O=C(C1CCCN(S(=O)(=O)c2cccc3cccnc23)C1)N1CCN(c2ccccc2F)CC1 (centres undefined) | -17 | 0 | -2 | 1 | -7 | 44
Cc1sc2nc(C3CC3)nc(N3CCN(S(=O)(=O)c4ccc(F)cc4)CC3)c2c1C | -44 | 3 | -1 | 5 | -19 | 4
COCCNC(=O)Cn1c(=O)n(CCC(=O)NCCc2ccccc2)c(=O)c2ccccc21 | -10 | -1 | -1 | -2 | 3 | -18
CCOC(=O)C1CCN(c2ncnc3c2cnn3-c2ccccc2)CC1 | 1 | 30* | -1 | 0 | 7 | 1
COc1ccc(-c2cc(C(=O)N3CCN(C(c4ccccc4)c4ccccc4)CC3)no2)cc1 | 44* | -3 | -1 | 1 | -4 | -9
Nc1c(C(=O)NCc2ccc3c(c2)OCO3)c2nc3ccccc3nc2n1CCCN1CCOCC1 | -15 | 37* | 7.9* | 13* | -7 | -137
Cc1ccc(C(=O)c2coc3ccc(OCC(=O)O)cc23)cc1 | -1 | 0 | -1 | -1 | -1 | -13
CCOc1ccccc1C(=O)N1CCN(c2cccc(Cl)c2)CC1 | 70* | 0 | -1 | 1 | 70* | -12
COc1cc(C2C3=C(Nc4ncnn42)c2ccccc2CC3)cc(OC)c1OC (centres undefined) | 14 | -1 | -1 | 0 | 61* | -40
c1ccc(-c2nnc(-c3ccccn3)nn2)nc1 | 6 | -1 | nt | 0 | -5 | nt
Cc1cc(S(=O)(=O)n2cnc3ccccc32)c(C)cc1Cl | -9 | 1 | -1 | 0 | -10 | -6
COc1cc(C2NC(=O)NC(O)(C(F)(F)F)C2C(=O)c2cccs2)ccc1O (centres undefined) | -13 | -3 | 0 | 1 | -1 | -7
SMILES | 5HT1a antag | 5HT1a ag | S1P3 agonist | 5HT1E ag | HTR1E antagonist | S1P1 ag-PAM
Cc1csc2nc(CNC(=O)c3ccco3)cn12 | -3 | -3 | 0 | 11* | 7 | -42
O=C(Nc1ccc(S(=O)(=O)C(F)F)cc1)c1cccc(S(=O)(=O)N2CCOCC2)c1 | 2 | 20* | 0 | 0 | -2 | nt
COC(=O)c1cc2sc(Cl)cc2n1CC(=O)Nc1cccc(SC)c1 | 48* | -5 | -1 | -1 | -1 | 26
CCOC(=O)c1c(CN2CCCCC2)oc2ccc(OC)cc12 | nt | 21* | 0 | 0 | 1 | 4
C=CCc1ccccc1OCC(O)CN(C(C)C)C(C)C (centres undefined) | 13 | -2 | 0 | 19* | -1 | -12
CCCS(=O)(=O)N1CCCC(C(=O)NCCN2CCC(Cc3ccccc3)CC2)C1 (centres undefined) | 46* | -2 | 0 | 0 | -4 | -28
CN(C)c1oc(-c2ccc(OCc3ccccc3)cc2)nc1C#N | -12 | 0 | -1 | 2 | 2 | 72*
COc1ccc(N(CC(=O)Nc2cc(Cl)ccc2OC)S(=O)(=O)c2c(C)noc2C)cc1 | 23 | -2 | 0 | 0 | 35* | -20
O=C(COC(=O)C1CCCCC1)Nc1ccc(N2CCCCC2)cc1 | -19 | -2 | nt | 0 | -6 | nt
COc1ccc(NC(=O)C2CCN(c3cc(C)nc(-c4ccccc4)n3)CC2)cc1 | -9 | 3 | nt | -1 | -3 | nt
CCC(C(=O)Nc1cnccn1)c1ccccc1 (centres undefined) | -3 | -3 | 0 | 18* | -4 | -2
CCNC(=O)CC1C(=O)N(c2ccc(C)cc2)C(=O)N1Cc1ccccn1 (centres undefined) | 10 | 3 | -1 | 0 | 6 | 19
Cc1cc(C)nc(NCC(O)COc2ccccc2C)n1 (centres undefined) | 10 | -1 | -1 | 0 | -5 | 4
Cc1cc(C(=O)N2CCc3ccccc32)c2cc(F)ccc2n1 | 17 | -1 | -1 | -1 | 8 | 3
CCn1c2ccccc2c2cc(Nc3cc(C)nc4ncnn34)ccc21 | 72* | -2 | -1 | 0 | 70* | -100
CC(C)(Oc1ccc(Cl)cc1)C(=O)Nc1cccnc1 | 2 | 1 | -1 | 1 | 2 | 1
CCOC(=O)CNC(=O)Cn1cnc2sc(C)c(S(=O)(=O)N3CCC(C)CC3)c2c1=O | -11 | 60* | nt | 1 | -3 | nt
CC(CN1CCCCC1)OC(=O)c1cc2ccccc2o1 (centres undefined) | -10 | 46* | 0 | 2 | 0 | -31
CCOc1ccccc1N1CCN(Cc2ccc(OC)c(OC)c2OC)CC1 | 80* | -3 | -1 | 17* | 3 | 9
COc1ccc(C(=O)C(CN2CCOCC2)c2ccccc2)cc1F (centres undefined) | 76* | -2 | -1 | 0 | 39* | 80
Cc1cc(NC(=O)C2CCCC2)nc2c1c(=O)oc1ccccc12 | -20 | 4 | nt | -1 | -2 | nt
CCOc1ccc2c(c1)sc(=NC(=O)C1CC1)n2C | -6 | 0 | nt | 1 | -1 | nt
